Test results from ChEMBL document CHEMBL4138193, “Novel indole and triazole based hybrid molecules exhibit potent anti-adipogenic and antidyslipidemic activity by activating Wnt3a/β-catenin pathway” (Eur J Med Chem, 2018).
Active and inactive are the calls of the source. The rule behind the calls is not given here.

Columns and labels:
[1] = test system: 3T3-L1; assay: Anti-adipogenic activity in mouse 3T3L1 cells assessed as reduction in lipid accumulation at early differentiation stage at 20 uM measured up to 3 days by Oil Red O absorbance method; format: functional, cell-based
How it was run: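 3T3-L1 or C3H10T1/2 cells given 20 µM compound with differentiation media for different time periods. Oil red O stain extracted from accumulated lipid with isopropanol and absorbance read at 492 nm. n=3, mean ± SD, Student t test against MDI+ group.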

[2] = test system: Syrian golden hamster; assay: Induction of reverse cholestrol transport in high fat diet-induced dyslipidemia Syrian Golden hamster model assessed as decrease in NPCL1 mRNA expression in liver at 100 mg/kg, po administered for 1 week by qRT-PCR analysis; format: functional, organism-based; details: Mesocricetus auratus
[3] = species: Mus musculus; assay: Activation of Wnt3a/beta-catenin in mouse 3T3L1 cells assessed as induction of LEF1 expression at 20 uM after 16 to 24 hrs by Western blot analysis; format: cell-based
[4] = test system: 3T3-L1; assay: Induction of Wnt5b mRNA expression in mouse 3T3L1 cells at 20 uM by qRT-PCR analysis; format: functional, cell-based
How it was run: (§1)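 3T3-L1 cells induced with MDI differentiation medium with or without 20 µM. RNA isolated with TRIzol and 500 ng reverse-transcribed to cDNA for real-time PCR. n=3 with triplicates, mean ± SD; one-way ANOVA with Bonferroni post-test.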

[5] = test system: 3T3-L1; assay: Upregulation of wnt3a mRNA expression in mouse 3T3L1 cells at 20 uM by qRT-PCR analysis; format: functional, cell-based; how it was run: as §1

In the case of `Cc1ccc(S(=O)(=O)N(Cc2cn(Cc3cccc(F)c3F)nn2)Cc2cn(S(=O)(=O)c3ccc(C)cc3)c3ccccc23)cc1`, the Activity [1] is reported as “Active”, the Activity [2] is reported as “Active” and the Activity [3] is reported as “Active”. For the same compound, the Activity [4] was “inactive” and the Activity [5] was “Active”.
